Laboratory results published in ChEMBL document CHEMBL3751758, “Cysteine-Rich Peptide Family with Unusual Disulfide Connectivity from Jasminum sambac” (J Nat Prod, 2015).
Active and inactive are the calls of the source. No cut-off for these calls is given here. Bridge positions count the residues as written; N and C are the ends. Peptide text beside a SMILES is read from it.

Columns and labels:
Carboxypeptidase A1 = target: T1, Carboxypeptidase A1 (Homo sapiens, UniProt P15085); test: Stability of the compound in Tris buffer assessed as carboxypeptidase A (unknown origin)-mediated compound degradation at pH 7.5 at 37 degC after 4 hrs by UPLC analysis; format: ADME; details: pH 7.5, 4 h
T1 sequence (P15085 whole entry): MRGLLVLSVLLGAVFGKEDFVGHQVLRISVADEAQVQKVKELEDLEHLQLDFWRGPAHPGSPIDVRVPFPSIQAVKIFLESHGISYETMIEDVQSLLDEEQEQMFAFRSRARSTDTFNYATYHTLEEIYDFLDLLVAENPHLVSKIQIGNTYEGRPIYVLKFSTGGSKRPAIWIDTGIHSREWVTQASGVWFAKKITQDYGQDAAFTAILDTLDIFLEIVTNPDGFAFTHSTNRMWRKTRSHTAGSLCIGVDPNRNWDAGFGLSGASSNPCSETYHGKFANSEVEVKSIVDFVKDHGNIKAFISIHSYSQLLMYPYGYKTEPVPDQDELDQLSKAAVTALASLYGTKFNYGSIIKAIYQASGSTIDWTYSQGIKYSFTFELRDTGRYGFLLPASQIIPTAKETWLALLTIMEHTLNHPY
How it was run: (§1)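 Peptide was incubated with or without carboxypeptidase A at 50:1 (w/w) in 50 mM Tris/100 mM NaCl pH 7.5 at 37 °C for up to 6 h. Collected peaks were checked by MALDI-TOF, and stability was judged from UPLC peak areas.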

[1] = Stability of the compound in NH4HCO3 buffer assessed as trypsin (unknown origin)-mediated degradation at pH 7.8 at 37 degC after 1 hr by UPLC analysis; format: ADME; details: human, pH 7.8, 1 h
[2] = (§2) Stability of the compound in 100 mM sodium citrate buffer assessed as pepsin (unknown origin)-mediated compound degradation by measuring intact compound level at pH 2.5 at 37 degC after 4 hrs by UPLC analysis; format: ADME; details: human, buffer, pH 2.5, 4 h
[3] = Stability of the compound in boiling water assessed as compound remaining after 1 hr by UPLC analysis; format: physicochemical; details: read-out: Stability
Vero = test: Cytotoxicity against African green monkey Vero cells at 10 uM after 24 hrs by Presto Blue-based cell viability assay; details: chlorocebus sabaeus
How it was run: (§3)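 Cells were seeded at 8 x 10^3 per well in DMEM with 10% FBS and 1% penicillin/streptomycin, at 37 °C under 5% CO2. After 24 h, peptide was added at 0.01–10 µM in triplicate for 24 h. PrestoBlue was then added for 1 h at 37 °C and absorbance read at 570 nm. Controls were 1% Triton X-100 and PBS.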

[4] = target: T2, Carboxypeptidase A1 (Bos taurus) (UniProt P00730); test: Inhibition of bovine carboxypeptidase A using N-(4-methoxyphenylazoformyl)phenylalanine as substrate at 0.1 to 100 uM
T2 sequence (whole entry): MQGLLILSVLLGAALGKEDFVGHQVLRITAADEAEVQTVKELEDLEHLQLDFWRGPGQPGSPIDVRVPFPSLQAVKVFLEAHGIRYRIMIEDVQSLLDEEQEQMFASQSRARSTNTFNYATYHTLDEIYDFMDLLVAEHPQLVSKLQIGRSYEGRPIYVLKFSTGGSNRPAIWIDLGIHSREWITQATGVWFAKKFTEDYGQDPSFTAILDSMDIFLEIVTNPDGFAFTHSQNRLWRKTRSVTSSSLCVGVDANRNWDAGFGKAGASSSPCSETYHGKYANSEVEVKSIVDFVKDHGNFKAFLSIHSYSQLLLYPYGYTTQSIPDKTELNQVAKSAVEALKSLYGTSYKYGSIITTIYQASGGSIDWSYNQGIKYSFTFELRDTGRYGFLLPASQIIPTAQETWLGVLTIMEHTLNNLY
How it was run: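 Peptide at 0.1–100 µM was combined with 0.1 mM N-(4-methoxyphenylazoformyl)phenylalanine substrate. The reaction was started with 25 nM bovine carboxypeptidase A, and substrate hydrolysis was followed at 350 nm.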

[5] = Hemolytic activity in human type O+ erythrocytes up to 10 uM after 4 hrs by spectrophotometric analysis; format: ADME, cell-based; details: erythrocyte
How it was run: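 Erythrocytes came from fresh type O+ blood of a healthy volunteer. Cells were pelleted at 1000 rpm for 15 min, washed three times in PBS and diluted 100X in PBS. Peptide at various concentrations was mixed with an equal volume of cells for 4 h at 37 °C. Plates were spun at 1000 rpm for 5 min and supernatant absorbance read at 415 nm. Controls were 0.1% Triton X-100 and PBS.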

trypsin = test: Stability of the compound in NH4HCO3 buffer assessed as trypsin (unknown origin)-mediated degradation by measuring intact compound level at pH 7.8 at 37 degC after 8 hrs by UPLC analysis; format: ADME; details: human, read-out: Stability
Staphylococcus aureus = test: Antibacterial activity against Staphylococcus aureus ATCC 12600 up to 100 uM by radial diffusion assay; format: functional, organism-based
How it was run: (§4)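 Radial diffusion assay under low-salt conditions (10 mM Na3PO4). Strains were grown in trypticase soy broth. D4R peptide dendrimer was the positive control.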

carboxypeptidase A = target: T3, carboxypeptidase A (Homo sapiens, UniProt P15085); test: Stability of the compound in Tris buffer assessed as carboxypeptidase A (unknown origin)-mediated compound degradation by measuring intact compound level at pH 7.5 at 37 degC after 6 hrs by UPLC analysis; format: ADME; details: read-out: Stability; how it was run: as §1
T3 sequence (P15085 whole entry): T1 sequence (P15085 whole entry)

pepsin = test: as §2; format: ADME; details: human, pepsin in 100 mM sodium citrate buffer, pH 2.5; read-out: Stability
Escherichia coli = test: Antibacterial activity against Escherichia coli ATCC 25922 up to 100 uM by radial diffusion assay; format: functional, organism-based; how it was run: as §4
Candida albicans = test: Antifungal activity against Candida albicans 11006 up to 100 uM by radial diffusion assay; format: functional, organism-based; how it was run: as §4
HUVEC = test: Cytotoxicity against HUVEC at 10 uM after 24 hrs by Presto Blue-based cell viability assay; details: human; how it was run: as §3

Row | Stability (Carboxypeptidase A1) | Stability [1] | Stability [2] | remaining at 1 h [3] [%] | inhibition [4] | remaining at 8 h (trypsin) [%] | remaining at 6 h (carboxypeptidase A) [%] | remaining at 4 h (pepsin) [%] | SMILES | Activity (Vero) | Activity [5] | Activity (Staphylococcus aureus) | Activity (Escherichia coli) | Activity (Candida albicans) | Activity (HUVEC)
1 | Unstable | Unstable | Unstable |  |  |  |  |  | CC(C)C[C@H](NC(=O)[C@@H]1CCCN1C(=O)[C@H](CO)NC(=O)[C@H](Cc1ccccc1)NC(=O)CNC(=O)[C@@H]1CCCN1C(=O)[C@@H]1CCCN1C(=O)[C@H](CCCN=C(N)N)NC(=O)[C@@H](N)CCCCN)C(=O)O |  |  |  |  |  | 
2 |  |  |  | 96 | inactive | 73 | > 90 | > 90 | CC[C@H](C)[C@H](NC(=O)[C@@H](NC(=O)[C@H](CC(N)=O)NC(=O)[C@@H]1CSSC[C@@H]2NC(=O)[C@H](CC(=O)O)NC(=O)[C@H](CO)NC(=O)[C@H](CC(N)=O)NC(=O)[C@H](CO)NC(=O)[C@H](CCCNC(=N)N)NC(=O)[C@@H]3CSSC[C@H](NC(=O)[C@H]([C@@H](C)CC)NC(=O)[C@H](CCCNC(=N)N)NC(=O)[C@H](Cc4c[nH]c5ccccc45)NC(=O)[C@H]([C@@H](C)CC)NC(=O)[C@H]([C@@H](C)CC)NC(=O)[C@H](CC(N)=O)NC2=O)C(=O)N[C@@H](CCCNC(=N)N)C(=O)N[C@@H](CC(=O)O)C(=O)NCC(=O)N[C@@H](CSSC[C@H](NC(=O)[C@H](CC(C)C)NC(=O)[C@@H](N)CCC(N)=O)C(=O)N[C@@H](CC(C)C)C(=O)N[C@@H](CCC(N)=O)C(=O)N3)C(=O)N1)C(C)C)C(=O)O (H-QLCLQCRSNSDCNIIWRICRDGCCNVI-OH; disulfide 3-23, 6-19, 12-24) | Non-toxic | Non-toxic | inactive | inactive | inactive | Non-toxic
3 | Unstable | Unstable | Unstable |  |  |  |  |  | CC(C)C[C@H](NC(=O)[C@H](CCCNC(=N)N)NC(=O)CNC(=O)[C@H](CCCNC(=N)N)NC(=O)[C@H](CCCNC(=N)N)NC(=O)[C@H](Cc1ccc(O)cc1)NC(=O)[C@H](CC(C)C)NC(=O)[C@@H](N)CCCNC(=N)N)C(=O)N[C@@H](Cc1ccc(O)cc1)C(=O)N[C@@H](CCCNC(=N)N)C(=O)N[C@@H](CCCNC(=N)N)C(=O)N[C@@H](CC(N)=O)C(=O)N[C@@H](Cc1cnc[nH]1)C(=O)N[C@H](C(=O)O)C(C)C (H-RLYRRGRLYRRNHV-OH) |  |  |  |  |  | 
